Screening results as filed in PubChem.
IMP-1 inhibitor – blocks Pseudomonas aeruginosa IMP-1 metallo-beta-lactamase | inhibition, % at 5.6 µM | 290,000 compounds, 0.45% hits | purified IMP-1, nitrocefin hydrolysis, epi-absorbance fluorescence | AID 1556;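 active = inhibition above the mean plus 3 SD of all compounds in the same screening run, cut at about 4.5% in these data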;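 note: 0% = IMP-1 with DMSO and 100% = DMSO wells lacking enzyme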
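System: purified IMP-1; amount: IMP-1 0.2 nM before substrate addition; compound: single dose, 5.6 µM; times: 25 °C, 15 min preincubation, 25 min reaction; signal: Epi-absorbance via hydrolysed-nitrocefin quenching of white-plate fluorescence, 480/530 nm, EDTA stop; benchmarks: DMSO with and without IMP-1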
Runt-CBFb FRET – inhibitors of human RUNX1 Runt domain binding to CBFb; Cerulean-Runt/Venus-CBFb FRET ratio 530/480, 1 h; AID 1496; inhibition, % at 20 µM; Q01196+Q13951; 220,000 compounds, 0.46% hits;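 active = inhibition over about 50% at 20 µM in the single-dose screen, limit read from the data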;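 note: 0% = DMSO wells and 100% = excess unlabeled CBFb competitor control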
Target sequence (Q01196 whole entry, looked up, the tested form may be a part): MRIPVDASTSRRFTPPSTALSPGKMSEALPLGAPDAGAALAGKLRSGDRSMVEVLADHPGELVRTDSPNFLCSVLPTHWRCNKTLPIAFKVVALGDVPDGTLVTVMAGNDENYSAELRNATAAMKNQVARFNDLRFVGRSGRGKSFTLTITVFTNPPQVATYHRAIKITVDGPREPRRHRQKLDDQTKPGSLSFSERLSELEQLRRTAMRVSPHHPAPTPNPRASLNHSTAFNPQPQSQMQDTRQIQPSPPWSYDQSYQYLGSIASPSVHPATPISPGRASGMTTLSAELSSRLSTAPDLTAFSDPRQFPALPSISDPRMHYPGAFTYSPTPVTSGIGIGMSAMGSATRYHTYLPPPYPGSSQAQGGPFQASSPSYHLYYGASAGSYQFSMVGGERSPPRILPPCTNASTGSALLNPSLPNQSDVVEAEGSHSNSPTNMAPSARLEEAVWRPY
Target sequence (Q13951 whole entry, looked up, the tested form may be a part): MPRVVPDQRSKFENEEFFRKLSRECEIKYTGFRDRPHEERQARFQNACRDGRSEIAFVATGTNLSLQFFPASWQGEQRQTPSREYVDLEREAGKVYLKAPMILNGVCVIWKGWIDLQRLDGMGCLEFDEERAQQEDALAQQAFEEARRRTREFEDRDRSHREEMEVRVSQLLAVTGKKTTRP
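Doses: 20 µM compound in 1% DMSO | Material: Cerulean-labeled Runt domain protein | Amount: Each fluorescent fusion protein 100 nM | Schedule: Two 1 h room-temperature incubations shielded from light | Measured by: FRET fluorescence | Evaluation: Loss of energy transfer signal | Controls: Unlabeled CBFb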
RanGTP-Imp inh – inhibitors of RanGTP-importin-beta interaction, primary screen, biochemical, FRET, CFP-Ran, YFP-importin-beta, homogeneous; inhibition, % (no concentration beside the values); cell-free CFP-Ran/YFP-importin-beta FRET ratio; 300,000 compounds, 1.1% hits; AID 2216;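 active = more than half of the replicate wells show a fall in the fluorescence ratio signal beyond about 16%, limit read from the data, passing the limit was not always enough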;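 note: 0% = DMSO wells and 100% = Ran loaded with GDP instead of GTP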
Runt-SMMHC FRET – inhibitors of human RUNX1 Runt domain binding to CBFb-SMMHC. Cerulean-Runt/Venus-CBFb-SMMHC FRET ratio 530/480, 1 h. inhibition, % at 20 µM. 220,000 compounds, 0.74% hits. AID 1434;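 active = mean inhibition across duplicate retests at 20 µM reaching about 50%, limit read from the data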;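 note: 0% = DMSO wells and 100% = wells with excess untagged CBFb-SMMHC; inhibitors lower the FRET ratio by blocking Runt binding to CBFb-SMMHC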
VIM-2 inhibitor – blocks Pseudomonas aeruginosa VIM-2 metallo-beta-lactamase. purified VIM-2, nitrocefin hydrolysis, epi-absorbance fluorescence. 290,000 compounds, 0.89% hits. AID 1527. inhibition, % at 5.6 µM;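 active = inhibition above the mean of all tested compounds plus 3 SD, cutoff set per screening run, cut at about 7.5% in these data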;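 note: red hydrolysis product quenches plate fluorescence so inhibitors raise well fluorescence; 0% = enzyme with DMSO and 100% = DMSO without enzyme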
YIC counter – counter-screen YIC FRET for RanGTP-importin-beta inhibitors; Purified YIC probe, intramolecular FRET ratio YFP/CFP; shares compounds with RanGTP-Imp inh; IC50, µM; 1,000 compounds, 40% hits;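 active = fitted half-maximal inhibitory concentration no more than tenfold above the top dose tested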
Starred values were filed as active, the others as inactive; . = no result given. Rows were chosen to be rich in hits. Some 2.6% of all compounds tested hit in one or more screens of this group.

SMILES	IMP-1 inhibitor	Runt-CBFb FRET	RanGTP-Imp inh	Runt-SMMHC FRET	VIM-2 inhibitor	YIC counter
O=c1[nH]c(-c2ccccc2)ncc1Oc1ccccc1	.	.	3	.	.	.
Cc1c(CC(=O)NCC(=O)N[C@H](Cc2ccccc2)C(=O)O)c(=O)oc2cc(O)ccc12	0	.	16*	.	1	46*
CCCCC1C2C(=O)N(c3ccc(C)cc3)C(=O)C2ON1c1ccccc1 (stereo not given)	-1	-1	-1	1	2	.
NC(=O)c1ccc(F)cc1	0	.	17*	.	0	>50
COc1cc(C(=O)N2CCCCCCC2)ccc1OC1CCN(C(C)=O)CC1	-1	.	3	.	0	.
CCC(=O)N(C)/C=C1\Sc2ccccc2C1=O	0	.	20*	154*	7	>50
Oc1ccccc1/C=N/Nc1cc(N2CCCC2)nc(N2CCCC2)n1	-4	-3	29*	-2	-1	>50
CN(C)/C=N/c1nc2nccc(-c3cccs3)n2n1	-2	2	17*	10	4	14*
Cc1ccc(CNC(=O)C2(S(=O)(=O)c3ccccc3)CC=CC2)cc1	-5	.	5	.	-2	.
COc1ccc(NC(=O)CN2C(=O)CC(C)S(=O)(=O)c3ccccc32)cc1 (stereo not given)	-1	.	18*	.	1	>50
Cc1ccccc1-c1nc(CS(=O)(=O)CC(=O)N2CCOCC2)c(C)o1	-2	.	-1	.	-2	.
O=C(NC1CCCCCC1)C(=S)NCCc1ccccc1	-1	20	25*	-3	-3	>50
CCOC(=O)c1cc2c(=O)n3ccccc3nc2n(Cc2ccccc2Cl)c1=N	.	39	.	39	.	.
COc1cc(/C(C)=N/N2CCN(c3ccccc3OC)CC2)ccc1O	-4	.	3	.	-1	.
COc1ccc(C2OC(=O)Cc3cc(OC)c(OC)cc32)cc1 (stereo not given)	2	0	-4	1	-1	.
CS(=O)(=O)Nc1nnc(Cc2ccccc2)s1	-3	1	0	2	-4	.
COc1ccc(N2C(=O)N3[C@H](c4ccc(Br)cc4)[C@@H]4C(=O)N(C(C)(C)C)C(=O)[C@@H]4[C@]3(Cc3ccccc3)C2=O)cc1	-3	.	26*	.	0	>50
Cc1onc(-c2c(F)cccc2Cl)c1C(=O)OCN1C(=O)c2ccccc2C1=O	-2	-1	0	-1	1	.
Cc1cc(C)cc(NC(=S)N2CC(C)OC(C)C2)c1 (stereo not given)	-2	.	.	.	-3	.
CCN1C(=O)[C@H]2[C@@H](c3ccc(-c4ccccc4)cc3)N3CCC[C@@]3(C(=O)OC)[C@H]2C1=O	.	.	-1	.	.	.
CCN(CC)S(=O)(=O)c1cc(C(=O)Nc2ccccc2[N+](=O)[O-])ccc1Cl	-1	-2	25*	0	-3	>50
Cn1c(N)c(C(=O)COC(=O)C2(c3ccc(F)cc3)CCCC2)c(=O)n(C)c1=O	0	-4	22*	-1	1	>50
CCC(c1nnnn1C1CCCC1)N1CCC(C(N)=O)CC1 (stereo not given)	-5	1	16*	0	-4	>50
Cc1oc(-c2cccc(Cl)c2)nc1CS(=O)(=O)CC(=O)NCCCN1CCOCC1	-4	.	0	.	2	.
O=c1ccc2cc3c(-c4ccccc4)coc3cc2o1	-2	.	2	.	-2	.
SMILES	IMP-1 inhibitor	Runt-CBFb FRET	RanGTP-Imp inh	Runt-SMMHC FRET	VIM-2 inhibitor	YIC counter
COc1cc(NC(=O)C2CC2)c(OC)cc1NC(=O)c1ccco1	-3	.	19*	.	0	>50
COc1cc(-c2nc3cnccn3c2Nc2ccc(C(C)C)cc2)ccc1O	-5	2	32*	11	-3	>50
S=c1[nH]nc(-c2cc(-c3ccco3)[nH]n2)n1-c1ccccc1Cl	1	32	2	21	2	.
C/C(CC(=O)Nc1cc(C)ccn1)=N\NC(=O)c1cccc(C)c1O	-2	.	4	.	-1	.
Nc1ccccc1C(=O)NNc1c2ccccc2nc2ccccc12	-3	3	33*	7	-3	>50
CCOC(=O)c1[nH]c(C)c(C(=O)N(C)Cc2ccccc2)c1C	-5	6	25*	1	-5	>50
Cc1ccc(NC(=O)c2ccc3c(=O)n4c(nc3c2)CCCCC4)cc1F	-2	.	3	.	1	.
O=C(Nc1cccc(F)c1)NC1(C(=O)NCC2CCCO2)CCCCC1 (stereo not given)	-2	.	1	.	-2	.
CCCOC(=S)NC(=O)c1sc2ccccc2c1Cl	-2	0	31*	3	1	>50
COc1ccc(CCn2c(=N)c(C(=O)NC3CCCCC3)cc3c(=O)n4ccccc4nc32)cc1	-3	.	19*	.	5	>50
CCOC(=O)N1C2=NC(C(=O)OC)=C(C(=O)OC)[C@@H]3N(Cc4ccccc4)c4ccccc4[C@]23C[C@H]1C(=O)OC	.	.	-2	.	.	.
O=C(Nc1ccc(OC(F)(F)F)cc1)c1ccc2nc[nH]c2c1	-6	.	20*	.	-2	>50
COc1cc(OC)cc(-c2cc3nc(C)cc(N4CCN(C(=O)c5ccco5)CC4)n3n2)c1	-2	12	29*	26	-3	3.7*
Cc1ccc2c(c1)c1ncnc(N3CCN(c4ccccc4)CC3)c1n2C	-1	0	.	0	5	.
O=C(NCc1ccon1)C1CCC(=O)N(CCc2ccc(Cl)cc2)C1 (stereo not given)	1	.	5	.	2	.
Cc1cc(Nc2ccc(F)cc2Cl)n2nc(C)nc2n1	-4	2	-4	1	3	.
Cc1c(CC(=O)O)c(=O)oc2c(C)c3occ(-c4ccc(Br)cc4)c3cc12	-2	.	28*	.	8.9*	>26
N#C/C(=C\c1ccc(O)c(Br)c1)C(=O)NCc1ccccc1	-1	104*	43*	134*	-1	20*
Cc1ccc(C)c2nc(N3CCCC3)c(C#N)cc12	-1	67*	51*	94*	1	1.2*
Cc1ccc(CCNC(=O)C2CCC(=O)N(Cc3ccccc3F)C2)o1 (stereo not given)	-2	.	-2	.	-1	.
COc1ccc(CCNC(=O)c2cc3c(=O)n4ccccc4nc3n(CCCN3CCOCC3)c2=N)cc1	-4	.	20*	.	10*	21*
